# Measured values collected from several papers.
# Compare with care: the assays were run in different laboratories.
# Plasmepsin II: Plasmepsin II (Plasmodium falciparum, UniProt P46925)
# SIRT6: NAD-dependent protein deacylase sirtuin-6 (SIRT6, Homo sapiens, UniProt Q8N6T7)
# SCN5A: Sodium channel protein type 5 subunit alpha (SCN5A, Homo sapiens, UniProt Q14524)
# CCR2: C-C chemokine receptor type 2 (CCR2, Homo sapiens, UniProt P41597)
# Adra1a: Alpha-1A adrenergic receptor (Adra1a, Rattus norvegicus, UniProt P43140)
# CCR5: C-C chemokine receptor type 5 (CCR5, Homo sapiens, UniProt P51681)
# HTR7: 5-hydroxytryptamine receptor 7 (HTR7, Homo sapiens, UniProt P34969)
# HTR6: 5-hydroxytryptamine receptor 6 (HTR6, Homo sapiens, UniProt P50406)
SMILES,target,test,test system,setting,inhibition [%]
C1=CSC(=C2SC=CS2)S1,"Ubiquitin carboxyl-terminal hydrolase 14 (USP14, Homo sapiens, UniProt P54578)","enzyme activity, inhibitor",,17 µM,54
O=[N+]([O-])c1ccc(N2CCC(NCCC(O)c3csc4ccc(F)cc34)CC2)c(C(F)(F)F)c1 (stereo not shown),Plasmepsin II,"enzyme activity, inhibitor",,5 µM,0
COc1cccc(Sc2ccc(CONC(=O)c3ccc(C(N)=O)cc3)cc2C(F)(F)F)c1,SIRT6,"enzyme activity, inhibitor, fluorescence",,100 µM,100
CC/C(=N\NC(=O)NCc1cccc(O)c1)c1ccc(O)c(C)c1O,"[Pyruvate dehydrogenase (acetyl-transferring)] kinase isozyme 4, mitochondrial (PDK4, Homo sapiens, UniProt Q16654)","enzyme activity, inhibitor",,0.1 µM,-2.1
N=c1n(CCN2CCCCC2)c2ccccc2n1CC(O)c1cccc(Br)c1 (stereo not shown),SCN5A,"ion current, inhibitor, patch clamp",CHO,10 µM,66
COc1ccccc1CONC(=O)c1ccc(C(N)=O)cc1,SIRT6,"enzyme activity, inhibitor, fluorescence",,100 µM,60.5
CN(Cc1ccc(NC(=O)C2=Cc3cc(-c4ccc(OCCCO)cc4)ccc3CCC2)cc1)C1CCOCC1,CCR2,"ligand displacement, radioligand",,"1 µM, cell membranes",51
O=[N+]([O-])c1ccc(N2CCN(CCC(O)c3ccc(F)cc3)CC2)c(C(F)(F)F)c1 (stereo not shown),Plasmepsin II,"enzyme activity, inhibitor",,5 µM,0
CN(Cc1ccc(NC(=O)C2=Cc3cc(-c4ccc(OCCCF)cc4)ccc3CCC2)cc1)C1CCOCC1,CCR2,"ligand displacement, radioligand",,"1 µM, cell membranes",48
NC(=O)c1ccc(C(=O)NOCc2ccc(Sc3cccc(F)c3)c(C(F)(F)F)c2)cc1,SIRT6,"enzyme activity, inhibitor, fluorescence",,100 µM,97.6
O=C(Nc1ccc(S(=O)(=O)N2CCC(Cl)CC2)cc1)c1ccc([N+](=O)[O-])o1,Adra1a,"ligand displacement, radioligand",,10 µM,19
C/C(=C\C(=O)OCCCCCCCCC(=O)O)C[C@@H]1OC[C@H](C[C@@H]2O[C@H]2[C@@H](C)[C@H](C)O)[C@@H](O)[C@H]1O,CCR5,"calcium signal, antagonist",U87/CD4/CCR5,0.8 µM,52
O=C(c1ccc(Cl)cc1)N(Cc1ccccc1)C1CCCCC1,HTR7,"ligand displacement, radioligand",,10 µM,19.2
O=C(NCCNC(=O)c1n[nH]c(=O)c2ccccc12)c1cccc(CN2C(=O)CNC2=O)c1,"Poly [ADP-ribose] polymerase 2 (PARP2, Homo sapiens, UniProt Q9UGN5)","enzyme activity, inhibitor",,0.5 µM,~50
O=C(NC1CCC1)[C@H](Cc1c[nH]c2ccccc12)NC(=O)[C@H](CCCCNC(=S)NCCc1nnn[nH]1)NS(=O)(=O)c1cccc(F)c1,SIRT6,"enzyme activity, inhibitor",,10 µM,6
CCN(CC)CCNC(=O)C1CCN(c2ccc3nnc(-c4cccc(C)c4)n3n2)CC1,SCN5A,"ion current, inhibitor, patch clamp",CHO,10 µM,9.9
NC(=O)c1ccc(C(=O)NOCc2ccc(Sc3cc(Cl)cc(Cl)c3)c(C(F)(F)F)c2)cc1,SIRT6,"enzyme activity, inhibitor, fluorescence",,100 µM,100
CCN(CC)c1ccc(C2Nc3ccc(C(=O)c4ccccc4)cc3NC3=C2C(=O)CC(C)(C)C3)cc1 (stereo not shown),HTR6,"ligand displacement, radioligand",,10 µM,30
N#Cc1cc(Cn2c(N3CCCC3)nc3ccccc32)ccc1F,HTR6,ligand displacement,,10 µM,6.5
CC(C)(C)c1ccc(CONC(=O)c2ccc(C(N)=O)cc2)cc1,SIRT6,"enzyme activity, inhibitor, fluorescence",,100 µM,95.1
COc1cc2c3c(c1OCc1ccc(Br)cc1)-c1cc4c(cc1CC3N(C)CC2c1ccccc1)OCO4 (stereo not shown),HTR7,"ligand displacement, radioligand",,10 µM,-22.6
NC(=O)c1ccc(C(=O)NOCc2ccc(Sc3ccccc3Cl)c(C(F)(F)F)c2)cc1,SIRT6,"enzyme activity, inhibitor, fluorescence",,100 µM,99.1
OCc1cc(C(O)CNCCCCCCOCCCCc2ccccc2)ccc1O (stereo not shown),CCR5,"calcium signal, antagonist",U87/CD4/CCR5,100 µM,60
NC(=S)c1ccc(C(=O)NOCc2ccc(C(F)(F)F)cc2)cc1,SIRT6,"enzyme activity, inhibitor, fluorescence",,100 µM,89.2
CNC(=O)c1cc2c(Oc3ccc(NC(=O)C4(C(=O)Nc5ccc(F)cc5)CC4)cc3)ccnc2cc1OC,"Angiopoietin-1 receptor (TEK, Homo sapiens, UniProt Q02763, R849W)","enzyme activity, inhibitor, radiometric",,1 µM,99
O=C(NOCc1ccc(C(F)(F)F)cc1)c1ccc(-c2nn[nH]n2)cc1,SIRT6,"enzyme activity, inhibitor, fluorescence",,100 µM,4.2
CCN(Cc1ccccc1C(F)(F)F)C(=O)C1CCN(S(=O)(=O)c2ccc3[nH]ncc3c2)CC1,Adra1a,"ligand displacement, radioligand",,10 µM,12
Ic1cccc2cnccc12,Adra1a,"ligand displacement, radioligand",,10 µM,9
O=[N+]([O-])c1ccc(N2CCC(NCCC(O)c3ccc(F)c4ccccc34)CC2)c(C(F)(F)F)c1 (stereo not shown),Plasmepsin II,"enzyme activity, inhibitor",,5 µM,9
O=C(c1ccc(F)cc1)N(Cc1ccccc1)C1CCCCC1,Adra1a,cell-free assay,,10 µM,-1
CSSc1ccccc1C(=O)O,"Cathepsin B (CTSB, Homo sapiens, UniProt P07858)","enzyme activity, inhibitor, fluorescence",,20 µM,100
